Data on four compounds can be found in ChEMBL document CHEMBL1817648, “Synthesis and in vitro antibacterial activity of a series of novel gatifloxacin derivatives” (Eur J Med Chem, 2011).

Data set [1] relates to Pseudomonas aeruginosa. Description: Antibacterial activity against Pseudomonas aeruginosa 09-33 after 18 to 24 hrs by NCCLS M100-S11 two fold serial dilution method. It counts as functional.
For data set [2], the system named is Pseudomonas aeruginosa. Description: Antibacterial activity against Pseudomonas aeruginosa 09-32 after 18 to 24 hrs by NCCLS M100-S11 two fold serial dilution method. In kind it is functional.
For data set [3], the system named is Enterococcus faecalis. Description: Antibacterial activity against Enterococcus faecalis 08-12 after 18 to 24 hrs by NCCLS M100-S11 two fold serial dilution method. It counts as functional.
For data set [4], the system named is Klebsiella pneumoniae. Description: Antibacterial activity against Klebsiella pneumoniae 09-23 after 18 to 24 hrs by NCCLS M100-S11 two fold serial dilution method. It counts as functional.
Data set [5] has as its system Streptococcus pneumoniae. Description: Antibacterial activity against Streptococcus pneumoniae 08-2 after 18 to 24 hrs by NCCLS M100-S11 two fold serial dilution method. In kind it is functional.
Data set [6] has as its system Pseudomonas aeruginosa. Description: Antibacterial activity against Pseudomonas aeruginosa 09-34 after 18 to 24 hrs by NCCLS M100-S11 two fold serial dilution method. It counts as functional.
The test system of data set [7] is Pseudomonas aeruginosa. Description: Antibacterial activity against Pseudomonas aeruginosa ATCC 27853 after 18 to 24 hrs by NCCLS M100-S11 two fold serial dilution method. It counts as functional.
The subject of data set [8] is Enterococcus faecium. Description: Antibacterial activity against Enterococcus faecium 08-2 after 18 to 24 hrs by NCCLS M100-S11 two fold serial dilution method. It counts as functional.
For data set [9], the system named is Staphylococcus epidermidis. Description: Antibacterial activity against methicillin-sensitive Staphylococcus epidermidis 09-3 after 18 to 24 hrs by NCCLS M100-S11 two fold serial dilution method. It counts as functional. Summed up: (§1)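 Two-fold serial dilution in agar medium. MIC read as the lowest concentration giving complete inhibition of bacterial growth after incubation at 35 °C for 18–24 h.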

Data set [10] has as its system Staphylococcus aureus. Description: Antibacterial activity against Staphylococcus aureus ATCC 25923 after 18 to 24 hrs by NCCLS M100-S11 two fold serial dilution method. Conditions: ATCC25923. In kind it is functional.
The subject of data set [11] is Staphylococcus epidermidis. Description: Antibacterial activity against methicillin-resistant Staphylococcus epidermidis 09-4 after 18 to 24 hrs by NCCLS M100-S11 two fold serial dilution method. It counts as functional. Summed up:
as §1

For data set [12], the system named is Escherichia coli. Description: Antibacterial activity against Escherichia coli 08-21 after 18 to 24 hrs by NCCLS M100-S11 two fold serial dilution method. In kind it is functional.
The subject of data set [13] is Klebsiella pneumoniae. Description: Antibacterial activity against Klebsiella pneumoniae 09-22 after 18 to 24 hrs by NCCLS M100-S11 two fold serial dilution method. It counts as functional.
The test system of data set [14] is Staphylococcus aureus. Description: Antibacterial activity against methicillin-resistant Staphylococcus aureus 08-1 after 18 to 24 hrs by NCCLS M100-S11 two fold serial dilution method. It counts as functional. Summed up:
as §1

Data set [15] deals with Enterococcus faecalis. Description: Antibacterial activity against Enterococcus faecalis 08-10 after 18 to 24 hrs by NCCLS M100-S11 two fold serial dilution method. It counts as functional.
Data set [16] relates to Staphylococcus epidermidis. Description: Antibacterial activity against methicillin-sensitive Staphylococcus epidermidis 09-6 after 18 to 24 hrs by NCCLS M100-S11 two fold serial dilution method. In kind it is functional. Summed up:
as §1

Data set [17] has as its system Streptococcus pneumoniae. Description: Antibacterial activity against Streptococcus pneumoniae 08-4 after 18 to 24 hrs by NCCLS M100-S11 two fold serial dilution method. It counts as functional.
Data set [18] concerns Enterococcus faecium. Description: Antibacterial activity against Enterococcus faecium 08-7 after 18 to 24 hrs by NCCLS M100-S11 two fold serial dilution method. It counts as functional.
For data set [19], the system named is Escherichia coli. Description: Antibacterial activity against Escherichia coli ATCC 25922 after 18 to 24 hrs by NCCLS M100-S11 two fold serial dilution method. It counts as functional. The following applies: ATCC25922.
The subject of data set [20] is Staphylococcus aureus. Description: Antibacterial activity against methicillin-sensitive Staphylococcus aureus 08-1 after 18 to 24 hrs by NCCLS M100-S11 two fold serial dilution method. In kind it is functional.
Data set [21] relates to Escherichia coli. Description: Antibacterial activity against Escherichia coli 08-22 after 18 to 24 hrs by NCCLS M100-S11 two fold serial dilution method. It counts as functional.
The nature of data set [22]: Cytotoxicity against african green monkey Vero cells after 72 hrs by MTT assay. It counts as cell-based. The following applies: chlorocebus sabaeus. Summed up: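 Vero cells were kept in Minimum Essential Medium with Earle's salts plus 10% fetal bovine serum at 37 °C under 5% CO₂. Cells were seeded at 1 × 10⁴ per well and allowed to recover 24 h. Medium was then replaced with assay medium containing compound or no drug, and cells were exposed for 72 h. CC₅₀ is the 50% cellular cytotoxic concentration.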

Values after ≈ are worked out from the molar mass of the structure shown.

For `COc1c(N2CCN(CC#N)C(C)C2)c(F)cc2c(=O)c(C(=O)O)cn(C3CC3)c12` (stereo not drawn), the MIC stood at 32 µg/mL (≈ 77.2 µM) against Pseudomonas aeruginosa [1]; 0.25 µg/mL (≈ 0.603 µM) in the data set on Pseudomonas aeruginosa [2]; 8 µg/mL (≈ 19.3 µM) in the data set with Enterococcus faecalis [3]; 2 µg/mL (≈ 4.83 µM) in the data set on Klebsiella pneumoniae [4]; 8 µg/mL (≈ 19.3 µM) against Streptococcus pneumoniae [5]; 2 µg/mL (≈ 4.83 µM) in the data set on Pseudomonas aeruginosa [6]. Also, the minimal inhibitory concentration (MIC) stood at 2 µg/mL (≈ 4.83 µM) against Pseudomonas aeruginosa [7]; 8 µg/mL (≈ 19.3 µM) in the data set on Enterococcus faecium [8]; 0.25 µg/mL (≈ 0.603 µM) in data set [9]; 1 µg/mL (≈ 2.41 µM) with Staphylococcus aureus [10]; 0.25 µg/mL (≈ 0.603 µM) in [11]; 8 µg/mL (≈ 19.3 µM) against Escherichia coli [12]. Also, the minimum inhibitory concentration (MIC) in the data set on Klebsiella pneumoniae [13] turned out to be 2 µg/mL (≈ 4.83 µM); with Staphylococcus aureus [14], 1 µg/mL (≈ 2.41 µM); with Enterococcus faecalis [15], 8 µg/mL (≈ 19.3 µM); in data set [16], 0.25 µg/mL (≈ 0.603 µM); with Streptococcus pneumoniae [17], 1 µg/mL (≈ 2.41 µM); in the data set on Enterococcus faecium [18], 8 µg/mL (≈ 19.3 µM). For the same compound, the minimal inhibitory concentration (MIC) with Escherichia coli [19] was 4 µg/mL (≈ 9.65 µM); against Staphylococcus aureus [20], 1 µg/mL (≈ 2.41 µM); against Escherichia coli [21], 8 µg/mL (≈ 19.3 µM). The cytotoxic concentration (CC50) at 72 h in [22] was 354 µg/mL (≈ 853 µM).
For `COc1c(N2CCN(CCC#N)C(C)C2)c(F)cc2c(=O)c(C(=O)O)cn(C3CC3)c12` (stereo not drawn), the MIC in the data set with Pseudomonas aeruginosa [1] stood at 128 µg/mL (≈ 299 µM); in the data set with Pseudomonas aeruginosa [2], 4 µg/mL (≈ 9.34 µM); in the data set with Enterococcus faecalis [3] it was 32 µg/mL (≈ 74.7 µM); with Klebsiella pneumoniae [4], 32 µg/mL (≈ 74.7 µM); against Streptococcus pneumoniae [5], 32 µg/mL (≈ 74.7 µM); with Pseudomonas aeruginosa [6], 16 µg/mL (≈ 37.3 µM). The minimum inhibitory concentration (MIC) came to 8 µg/mL (≈ 18.7 µM) against Pseudomonas aeruginosa [7]; 32 µg/mL (≈ 74.7 µM) with Enterococcus faecium [8]; 0.25 µg/mL (≈ 0.583 µM) in data set [9]; 2 µg/mL (≈ 4.67 µM) with Staphylococcus aureus [10]; 2 µg/mL (≈ 4.67 µM) in [11]; 32 µg/mL (≈ 74.7 µM) with Escherichia coli [12]. Besides, the MIC was determined as 32 µg/mL (≈ 74.7 µM) against Klebsiella pneumoniae [13]; 4 µg/mL (≈ 9.34 µM) with Staphylococcus aureus [14]; 64 µg/mL (≈ 149 µM) with Enterococcus faecalis [15]; 2 µg/mL (≈ 4.67 µM) in data set [16]; 4 µg/mL (≈ 9.34 µM) in the data set on Streptococcus pneumoniae [17]; 32 µg/mL (≈ 74.7 µM) in the data set on Enterococcus faecium [18]. Further, the MIC with Escherichia coli [19] turned out to be 16 µg/mL (≈ 37.3 µM); with Staphylococcus aureus [20] it was 4 µg/mL (≈ 9.34 µM); against Escherichia coli [21], 64 µg/mL (≈ 149 µM). In addition, half-maximal cytotoxicity in data set [22] (CC50 at 72 h) was put at 500 µg/mL (≈ 1170 µM).
In the case of `COC(=O)CN1CCN(c2c(F)cc3c(=O)c(C(=O)O)cn(C4CC4)c3c2OC)CC1C` (stereo not drawn), the minimum inhibitory concentration (MIC) is 128 µg/mL (≈ 286 µM) against Pseudomonas aeruginosa [1]; 128 µg/mL (≈ 286 µM) against Pseudomonas aeruginosa [2]; above 128 µg/mL in the data set on Enterococcus faecalis [3]; above 128 µg/mL in the data set on Klebsiella pneumoniae [4]; above 128 µg/mL against Streptococcus pneumoniae [5]; above 128 µg/mL in the data set with Pseudomonas aeruginosa [6]. The minimum inhibitory concentration (MIC) in the data set with Pseudomonas aeruginosa [7] was 128 µg/mL (≈ 286 µM); in the data set on Enterococcus faecium [8], above 128 µg/mL; in data set [9], 32 µg/mL (≈ 71.5 µM); in the data set on Staphylococcus aureus [10] it was 8 µg/mL (≈ 17.9 µM); in [11], 32 µg/mL (≈ 71.5 µM); against Escherichia coli [12], above 128 µg/mL. The MIC with Klebsiella pneumoniae [13] is 128 µg/mL (≈ 286 µM); in the data set on Staphylococcus aureus [14] it was 128 µg/mL (≈ 286 µM); in the data set on Enterococcus faecalis [15], above 128 µg/mL; in data set [16] it was 32 µg/mL (≈ 71.5 µM); in the data set with Streptococcus pneumoniae [17], above 128 µg/mL; against Enterococcus faecium [18], above 128 µg/mL. Further, the MIC against Escherichia coli [19] was 128 µg/mL (≈ 286 µM); in the data set on Staphylococcus aureus [20], 32 µg/mL (≈ 71.5 µM); in the data set with Escherichia coli [21], above 128 µg/mL. The compound further yielded a cytotoxic concentration (CC50) at 72 h in data set [22] of 500 µg/mL (≈ 1120 µM).
With `COC(=O)CCN1CCN(c2c(F)cc3c(=O)c(C(=O)O)cn(C4CC4)c3c2OC)CC1C` (stereo not drawn), the MIC in the data set with Pseudomonas aeruginosa [1], with Pseudomonas aeruginosa [2], with Enterococcus faecalis [3], in the data set with Klebsiella pneumoniae [4], against Streptococcus pneumoniae [5] and against Pseudomonas aeruginosa [6] was above 128 µg/mL each time. Besides, the MIC was above 128 µg/mL in the data set on Pseudomonas aeruginosa [7]; above 128 µg/mL against Enterococcus faecium [8]; above 128 µg/mL in [9]; 8 µg/mL (≈ 17.3 µM) against Staphylococcus aureus [10]; above 128 µg/mL in data set [11]; above 128 µg/mL with Escherichia coli [12]. The MIC against Klebsiella pneumoniae [13] was above 128 µg/mL; with Staphylococcus aureus [14], 4 µg/mL (≈ 8.67 µM); against Enterococcus faecalis [15], above 128 µg/mL; in [16], above 128 µg/mL; against Streptococcus pneumoniae [17], above 128 µg/mL; with Enterococcus faecium [18], above 128 µg/mL. For the same compound, the MIC against Escherichia coli [19] was above 128 µg/mL; against Staphylococcus aureus [20], 4 µg/mL (≈ 8.67 µM); in the data set on Escherichia coli [21] it was above 128 µg/mL. In data set [22], the 50% cytotoxic concentration (CC50) at 72 h was above 1000 µg/mL.
